Measured values taken from ChEMBL document CHEMBL4052588, “Design of a Biased Potent Small Molecule Inhibitor of the Bromodomain and PHD Finger-Containing (BRPF) Proteins Suitable for Cellular and in Vivo Studies” (J Med Chem, 2017).
Values after ≈ are worked out from the molar mass of the structure shown.

How the values were obtained:
[1] = Aqueous solubility of compound; format: physicochemical; details: buffer
THP-1 = assay: Growth inhibition of human THP1 cells after 72 hrs; format: functional; details: THP-1, 72 h
hERG (KCNH2) = hERG (KCNH2) (Homo sapiens, UniProt Q12809); assay: Inhibition of human ERG at 30 uM
Hs 766 = assay: Growth inhibition of human Hs766T cells after 72 hrs; format: functional; details: Hs 766, 72 h
OCI-AML2 = assay: Growth inhibition of human OCI-AML2 cells after 72 hrs; format: functional; details: OCI-AML2, 72 h
[2] = Fraction absorbed in CD-1 mouse at 3 mg/kg, po; format: ADME, organism-based; details: in vivo, read-out: Fabs
How it was run: (§1)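 Female CD-1 mice (n = 3), single dosing: intravenous 1.0 mg/kg, or oral 3.0 mg/kg given as a suspension. Blood levels were followed over time to derive clearance, volume of distribution, elimination half-life, Cmax, Tmax, AUC0−∞, oral bioavailability and fraction absorbed.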

[3] = Growth inhibition of human Panc 02.03 cells after 72 hrs; format: functional; details: Panc 02.03, 72 h
[4] = Cmax in CD-1 mouse blood at 3 mg/kg, po; format: ADME, organism-based; parameters: dose 3 mg/kg, route oral; details: whole blood; how it was run: as §1
AGS = assay: Growth inhibition of human AGS cells after 72 hrs; format: functional
[5] = Growth inhibition of human MOLP8 cells after 72 hrs; format: functional; details: MOLP-8, 72 h
[6] = target: T1, Bromodomain-containing protein 9 (Homo sapiens, UniProt Q9H8M2); assay: Binding affinity to human BRD9 by isothermal titration calorimetry
T1 sequence (Q9H8M2 whole entry): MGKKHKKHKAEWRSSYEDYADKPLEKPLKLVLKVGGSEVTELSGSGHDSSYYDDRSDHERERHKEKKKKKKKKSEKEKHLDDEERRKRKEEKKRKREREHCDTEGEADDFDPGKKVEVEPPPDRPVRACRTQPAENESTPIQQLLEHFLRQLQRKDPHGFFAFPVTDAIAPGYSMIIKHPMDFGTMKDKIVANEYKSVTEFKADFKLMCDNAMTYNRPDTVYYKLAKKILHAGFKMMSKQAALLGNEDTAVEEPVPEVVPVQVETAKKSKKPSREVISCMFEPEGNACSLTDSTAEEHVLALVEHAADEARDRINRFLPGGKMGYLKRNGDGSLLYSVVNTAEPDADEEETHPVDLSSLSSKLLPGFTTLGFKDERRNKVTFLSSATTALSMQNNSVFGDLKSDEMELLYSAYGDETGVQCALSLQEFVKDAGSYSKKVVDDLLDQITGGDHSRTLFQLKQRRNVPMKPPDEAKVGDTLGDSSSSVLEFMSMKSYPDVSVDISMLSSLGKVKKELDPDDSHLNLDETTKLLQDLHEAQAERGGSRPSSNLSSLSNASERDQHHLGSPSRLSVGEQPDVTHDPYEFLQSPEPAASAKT

LS180 = assay: Growth inhibition of human LS180 cells after 72 hrs; format: functional; details: LS180, 72 h
[7] = Apparent permeability across apical side to basolateral side in human Caco2 cells at 10 uM after 2 hrs by LC-MS/MS analysis; format: ADME, cell-based; details: Caco-2
CWR22R = assay: Growth inhibition of human 22Rv1 cells after 72 hrs; format: functional; details: 22Rv1, 72 h
COLO 205 = assay: Growth inhibition of human COLO205 cells after 72 hrs; format: functional; details: COLO 205, 72 h
[8] = Fraction unbound in mouse plasma; format: ADME, cell-free
[9] = Elimination half life in CD-1 mouse plasma at 1 mg/kg, iv administered as bolus; format: ADME, organism-based; details: read-out: beta t1/2 (converted); how it was run: as §1
MV4-11 = assay: Growth inhibition of human MV4-11 cells after 72 hrs; format: functional; details: MV4-11, 72 h
[10] = Growth inhibition of human SW403 cells after 72 hrs; format: functional; details: SW-403, 72 h
CREB-binding protein = CREB-binding protein (Homo sapiens, UniProt Q92793); assay: Inhibition of human CREBBP expressed in Escherichia coli BL21 after 1 hr by BROMOscan assay
[11] = target: Nucleosome-remodeling factor subunit BPTF (Homo sapiens, UniProt Q12830); assay: Inhibition of human His tagged FALZ incubated for 30 mins followed by addition of biotinylated peptide and further incubation for 30 mins measured by AlphaScreen assay
[12] = target: Transcription initiation factor TFIID subunit 1, TAF1 (Homo sapiens) (UniProt P21675); assay: Inhibition of human His tagged TAF1 incubated for 30 mins followed by addition of biotinylated peptide and further incubation for 30 mins measured by AlphaScreen assay
[13] = target: Histone acetyltransferase KAT2B (Homo sapiens, UniProt Q92831); assay: Inhibition of human PCAF expressed in Escherichia coli BL21 after 1 hr by BROMOscan assay
[14] = target: E3 ubiquitin-protein ligase TRIM33 (Homo sapiens, UniProt Q9UPN9); assay: Inhibition of human TRIM33 expressed in Escherichia coli BL21 after 1 hr by BROMOscan assay

Sequence of Transcription initiation factor TFIID subunit 1, TAF1 (Homo sapiens) (P21675 whole entry, looked up): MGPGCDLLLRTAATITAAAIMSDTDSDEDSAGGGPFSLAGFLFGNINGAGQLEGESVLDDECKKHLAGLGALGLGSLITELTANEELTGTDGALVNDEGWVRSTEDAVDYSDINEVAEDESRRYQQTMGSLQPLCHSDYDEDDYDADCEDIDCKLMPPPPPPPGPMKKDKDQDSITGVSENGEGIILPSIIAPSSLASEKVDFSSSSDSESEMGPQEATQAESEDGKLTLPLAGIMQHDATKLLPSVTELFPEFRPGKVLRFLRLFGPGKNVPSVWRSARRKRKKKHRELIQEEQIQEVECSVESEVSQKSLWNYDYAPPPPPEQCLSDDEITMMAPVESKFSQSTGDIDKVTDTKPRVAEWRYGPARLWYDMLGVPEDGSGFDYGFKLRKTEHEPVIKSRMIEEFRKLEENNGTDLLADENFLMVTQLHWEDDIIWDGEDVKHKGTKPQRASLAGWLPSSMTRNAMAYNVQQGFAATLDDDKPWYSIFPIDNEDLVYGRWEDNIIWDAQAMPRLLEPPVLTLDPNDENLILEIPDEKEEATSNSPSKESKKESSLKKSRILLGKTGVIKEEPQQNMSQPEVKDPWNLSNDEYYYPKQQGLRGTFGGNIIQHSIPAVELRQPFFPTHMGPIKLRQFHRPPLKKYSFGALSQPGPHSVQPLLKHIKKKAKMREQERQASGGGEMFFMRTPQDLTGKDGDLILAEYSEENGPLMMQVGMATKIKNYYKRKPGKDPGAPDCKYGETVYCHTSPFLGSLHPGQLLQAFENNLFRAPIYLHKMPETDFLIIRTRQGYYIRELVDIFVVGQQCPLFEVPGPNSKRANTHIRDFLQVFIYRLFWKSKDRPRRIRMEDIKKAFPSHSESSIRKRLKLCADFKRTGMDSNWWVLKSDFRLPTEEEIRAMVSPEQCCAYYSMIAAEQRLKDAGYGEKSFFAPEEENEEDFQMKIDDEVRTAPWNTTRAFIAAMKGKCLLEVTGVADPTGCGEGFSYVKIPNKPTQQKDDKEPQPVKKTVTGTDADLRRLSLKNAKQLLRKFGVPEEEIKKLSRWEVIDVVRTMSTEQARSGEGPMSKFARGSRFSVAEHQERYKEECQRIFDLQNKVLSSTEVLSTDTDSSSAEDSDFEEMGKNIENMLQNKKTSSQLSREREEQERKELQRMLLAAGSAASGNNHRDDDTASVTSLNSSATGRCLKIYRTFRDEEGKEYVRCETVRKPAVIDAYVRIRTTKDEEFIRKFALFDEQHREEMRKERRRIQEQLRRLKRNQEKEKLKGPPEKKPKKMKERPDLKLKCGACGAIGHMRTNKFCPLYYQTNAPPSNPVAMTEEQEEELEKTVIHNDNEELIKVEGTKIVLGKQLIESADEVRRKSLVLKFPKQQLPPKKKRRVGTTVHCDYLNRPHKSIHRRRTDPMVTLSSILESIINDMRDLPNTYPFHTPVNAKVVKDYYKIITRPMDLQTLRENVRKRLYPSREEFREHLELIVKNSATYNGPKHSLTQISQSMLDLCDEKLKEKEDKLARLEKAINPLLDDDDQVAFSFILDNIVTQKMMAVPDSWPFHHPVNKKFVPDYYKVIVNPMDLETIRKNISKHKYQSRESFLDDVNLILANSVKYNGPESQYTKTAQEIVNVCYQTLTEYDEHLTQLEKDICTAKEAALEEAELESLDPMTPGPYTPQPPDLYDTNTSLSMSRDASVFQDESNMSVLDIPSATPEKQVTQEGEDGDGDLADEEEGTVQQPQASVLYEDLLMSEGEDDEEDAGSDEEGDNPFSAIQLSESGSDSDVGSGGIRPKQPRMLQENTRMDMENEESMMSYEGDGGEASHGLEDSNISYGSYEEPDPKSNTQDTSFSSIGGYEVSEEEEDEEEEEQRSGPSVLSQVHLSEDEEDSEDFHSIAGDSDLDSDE
Sequence of CREB-binding protein (Q92793 whole entry): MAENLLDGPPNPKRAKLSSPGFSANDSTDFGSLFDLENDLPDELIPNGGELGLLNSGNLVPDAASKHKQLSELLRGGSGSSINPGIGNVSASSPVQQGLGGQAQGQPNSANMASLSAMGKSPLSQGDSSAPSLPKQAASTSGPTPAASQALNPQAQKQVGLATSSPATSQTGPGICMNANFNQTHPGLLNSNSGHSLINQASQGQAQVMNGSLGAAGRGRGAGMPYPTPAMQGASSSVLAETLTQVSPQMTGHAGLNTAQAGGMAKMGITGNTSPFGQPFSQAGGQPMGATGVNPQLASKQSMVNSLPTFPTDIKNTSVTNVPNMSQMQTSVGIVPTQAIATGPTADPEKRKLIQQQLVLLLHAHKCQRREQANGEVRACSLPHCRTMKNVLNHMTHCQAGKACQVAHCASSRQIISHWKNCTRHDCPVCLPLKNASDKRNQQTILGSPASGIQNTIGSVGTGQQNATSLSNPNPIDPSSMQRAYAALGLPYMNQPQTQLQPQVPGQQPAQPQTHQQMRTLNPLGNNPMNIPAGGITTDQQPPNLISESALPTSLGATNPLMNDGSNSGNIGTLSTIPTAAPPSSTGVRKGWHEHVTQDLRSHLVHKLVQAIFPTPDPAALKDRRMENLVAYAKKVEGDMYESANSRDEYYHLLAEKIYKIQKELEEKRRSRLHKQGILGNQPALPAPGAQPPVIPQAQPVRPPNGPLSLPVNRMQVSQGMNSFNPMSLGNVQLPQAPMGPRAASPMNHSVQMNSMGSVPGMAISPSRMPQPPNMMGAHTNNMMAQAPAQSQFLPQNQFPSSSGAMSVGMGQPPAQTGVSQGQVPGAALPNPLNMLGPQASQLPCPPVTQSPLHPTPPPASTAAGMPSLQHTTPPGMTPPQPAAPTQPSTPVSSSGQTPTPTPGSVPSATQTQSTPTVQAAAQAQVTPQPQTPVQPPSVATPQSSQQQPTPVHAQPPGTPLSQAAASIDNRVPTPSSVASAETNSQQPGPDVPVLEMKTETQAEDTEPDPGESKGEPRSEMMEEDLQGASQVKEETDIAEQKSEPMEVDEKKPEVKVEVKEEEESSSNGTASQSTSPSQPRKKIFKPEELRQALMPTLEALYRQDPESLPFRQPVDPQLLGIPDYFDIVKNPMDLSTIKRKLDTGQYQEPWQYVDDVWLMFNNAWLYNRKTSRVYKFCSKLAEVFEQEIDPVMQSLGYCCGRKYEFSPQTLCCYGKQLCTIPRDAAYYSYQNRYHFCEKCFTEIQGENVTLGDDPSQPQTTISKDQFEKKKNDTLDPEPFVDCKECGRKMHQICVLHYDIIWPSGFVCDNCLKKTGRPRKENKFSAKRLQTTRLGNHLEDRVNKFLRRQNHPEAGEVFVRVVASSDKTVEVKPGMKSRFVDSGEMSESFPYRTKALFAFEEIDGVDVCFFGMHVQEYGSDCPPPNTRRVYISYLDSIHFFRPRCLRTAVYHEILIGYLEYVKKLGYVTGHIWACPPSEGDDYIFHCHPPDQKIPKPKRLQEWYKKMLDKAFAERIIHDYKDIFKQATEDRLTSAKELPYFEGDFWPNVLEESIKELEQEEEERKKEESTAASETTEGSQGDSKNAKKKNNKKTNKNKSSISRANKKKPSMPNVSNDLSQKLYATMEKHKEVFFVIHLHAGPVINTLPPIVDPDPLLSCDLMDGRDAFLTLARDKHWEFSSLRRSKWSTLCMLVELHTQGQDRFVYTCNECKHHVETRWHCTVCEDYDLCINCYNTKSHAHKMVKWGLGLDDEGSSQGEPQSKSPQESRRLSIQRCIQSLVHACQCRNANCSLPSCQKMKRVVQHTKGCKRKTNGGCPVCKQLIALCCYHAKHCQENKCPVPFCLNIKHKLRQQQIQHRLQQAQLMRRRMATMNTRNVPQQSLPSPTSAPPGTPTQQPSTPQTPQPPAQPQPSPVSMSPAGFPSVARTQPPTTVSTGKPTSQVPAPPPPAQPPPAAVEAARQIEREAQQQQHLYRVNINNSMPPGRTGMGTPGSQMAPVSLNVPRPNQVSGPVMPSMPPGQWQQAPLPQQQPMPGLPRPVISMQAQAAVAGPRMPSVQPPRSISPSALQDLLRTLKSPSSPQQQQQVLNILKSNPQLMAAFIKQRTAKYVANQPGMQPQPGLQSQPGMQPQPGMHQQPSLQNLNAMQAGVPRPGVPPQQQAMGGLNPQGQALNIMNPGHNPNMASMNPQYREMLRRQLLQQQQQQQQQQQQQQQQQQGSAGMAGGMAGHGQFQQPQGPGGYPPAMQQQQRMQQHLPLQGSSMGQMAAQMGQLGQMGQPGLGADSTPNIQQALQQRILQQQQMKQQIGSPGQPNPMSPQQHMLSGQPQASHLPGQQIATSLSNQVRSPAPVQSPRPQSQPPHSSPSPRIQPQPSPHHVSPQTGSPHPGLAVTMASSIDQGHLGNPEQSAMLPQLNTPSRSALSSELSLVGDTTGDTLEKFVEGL
Sequence of Histone acetyltransferase KAT2B (Q92831 whole entry): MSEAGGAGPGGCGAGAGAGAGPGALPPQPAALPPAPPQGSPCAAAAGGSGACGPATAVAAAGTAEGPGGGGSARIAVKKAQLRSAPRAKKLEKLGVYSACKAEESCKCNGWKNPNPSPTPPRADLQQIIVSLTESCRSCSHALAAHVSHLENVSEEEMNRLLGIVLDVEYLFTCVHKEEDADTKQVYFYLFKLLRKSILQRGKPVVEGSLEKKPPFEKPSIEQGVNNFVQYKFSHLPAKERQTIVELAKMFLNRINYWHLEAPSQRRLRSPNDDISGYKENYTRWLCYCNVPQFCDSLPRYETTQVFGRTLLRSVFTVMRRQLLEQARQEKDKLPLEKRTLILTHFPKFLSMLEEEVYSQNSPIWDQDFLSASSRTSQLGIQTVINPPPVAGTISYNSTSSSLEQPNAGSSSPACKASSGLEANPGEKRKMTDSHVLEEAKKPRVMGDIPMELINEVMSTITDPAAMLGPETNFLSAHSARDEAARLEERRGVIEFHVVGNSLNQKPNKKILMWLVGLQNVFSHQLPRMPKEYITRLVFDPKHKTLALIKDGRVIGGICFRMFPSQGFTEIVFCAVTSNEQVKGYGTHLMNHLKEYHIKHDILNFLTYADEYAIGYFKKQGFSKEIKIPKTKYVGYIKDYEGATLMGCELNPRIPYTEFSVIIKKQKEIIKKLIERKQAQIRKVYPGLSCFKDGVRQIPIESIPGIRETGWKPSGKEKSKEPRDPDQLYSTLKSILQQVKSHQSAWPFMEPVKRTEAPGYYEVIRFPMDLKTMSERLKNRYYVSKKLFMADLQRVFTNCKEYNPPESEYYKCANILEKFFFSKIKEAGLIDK

Cc1cc2cc(NS(=O)(=O)c3ccc(C#N)cc3)ccc2n(C)c1=O
solubility [1]: 100 µM (≈ 35.3 µg/mL) | GI50 (THP-1): 5.7 µM | inhibition at 30 µM (hERG (KCNH2)): 45.6% | GI50 (Hs 766): 1 to 10 µM | GI50 (OCI-AML2): 1.3 µM | Fa [2]: 51% | GI50 [3]: 1 to 10 µM | Cmax [4]: 4 µM | GI50 (AGS): 1 to 10 µM | GI50 [5]: 1 to 10 µM | Kd [6]: 1.13 µM | GI50 (LS180): 1 to 10 µM | Papp A→B at 2 h, 10 µM [7]: 10 ×10⁻⁶ cm/s | GI50 (CWR22R): 1 to 10 µM | GI50 (COLO 205): 1 to 10 µM | fraction unbound [8]: 0.03 | half-life [9]: 2 h | GI50 (MV4-11): 9.9 µM | GI50 [10]: 1 to 10 µM

CCc1cc2cc(NS(=O)(=O)c3ccc(C#N)cc3)ccc2n(CC)c1=O
IC50 (CREB-binding protein): > 100 µM | IC50 [11]: > 20 µM | IC50 [12]: > 20 µM | IC50 [13]: > 100 µM | IC50 [14]: > 100 µM
